Activity calls are given as the source filed them. No cut-off for these calls is given here.
What was measured:
Leishmania major [1] = assay: Antileishmanial activity against promastigote form of Leishmania major MHOM/IL/81/BNI after 96 hrs by resazurin-based spectrofluorimetric method; assay type: functional, organism-based
How it was run: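 Promastigotes were maintained in Schneider's medium + 13% heat-inactivated FBS at 26 °C. They were seeded at 10^6/mL and exposed to compound for 96 h at 26 °C; DMSO was at most 1% final. Resazurin was added 4 h before reading, with fluorescence at ex 550/em 590 nm. IC50 values are means of at least three determinations.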

HeLa = assay: Cytotoxicity against human HeLa cells after 96 hrs by resazurin-based spectrofluorimetric method; assay type: cell-based
How it was run: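 HeLa cells in RPMI 1640 + 10% serum were seeded at 10^5/mL and incubated 24 h at 37 °C, 5% CO2. Compound dilutions were then added in duplicate, with DMSO at most 1% final. After 96 h, resazurin was added; after a further 3 h at 37 °C, fluorescence was read at ex 550/em 590 nm.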

[2] = Selectivity index, ratio of IC50 for human HeLa cells to IC50 for promastigote form of Leishmania major MHOM/IL/81/BNI; assay type: toxicity, cell-based; details: read-out: Ratio IC50
[3] = Methanol-buffer partition coefficient, log D of the compound by RP-HPLC analysis at pH 7.5; assay type: physicochemical
How it was run: (§1)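 Log D was determined by RP-HPLC on a C18 column with methanol and aqueous buffer: 0.01 M acetic acid for pH 4.5, and 0.01 M ammonium acetate for […]. Dead time was taken from thiourea. Extrapolated log kw was calibrated against 30 OECD reference substances, and log D read by interpolation for each pH.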

Leishmania major [4] = assay: Antileishmanial activity against amastigote form of Leishmania major MHOM/IL/81/BNI infected in Balb/c mouse peritoneal macrophages assessed as inhibition of intracellular amastigote burden at 10 uM […] by May-Grunwald-Geimsa staining; assay type: functional
How it was run: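 Peritoneal macrophages from Balb/c mice at 1.5×10^5 cells/mL in RPMI 1640 + 15% FBS on glass slides, allowed to attach for 24 h (37 °C, 5% CO2). They were then infected with stationary-phase promastigotes (1.5×10^5/mL) for 24 h, washed, and exposed to 10 µM compound. Medium plus drug was renewed at 48 h. After 2 more days, cells were methanol-fixed, Giemsa-stained, and amastigotes counted per 100 macrophages in duplicate wells.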

[5] = Methanol-buffer partition coefficient, log D of the compound by RP-HPLC analysis at pH 4.5; assay type: physicochemical; how it was run: as §1
[6] = Inhibition of Leishmania major recombinant His-tagged CK1.2 using RRKHAAIGpSAYSITA as substrate and [32gammaP]ATP after 30 mins by scintillation counting
How it was run: (§2)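 Kinase reactions at 30 °C for 30 min with 15 µM [γ-33P]ATP and 25 µM CKS peptide, in buffer A (Mops pH 7.2, EGTA, MgCl2, DTT, vanadate). Porcine-brain CK1δ/ε was run in three-fold diluted buffer A. LmCK1.2 was His-tagged, expressed in E. coli and cobalt-purified. Reactions were spotted on P81 paper, washed in 1% phosphoric acid, and counted by scintillation. After blank subtraction, activity is expressed as % of the uninhibited maximum, with DMSO controls.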

Leishmania major [7] = assay: Inhibition of Leishmania major PKC
[8] = Inhibition of pig brain CK1delta/epsilon using RRKHAAIGpSAYSITA as substrate and [32gammaP]ATP after 30 mins by scintillation counting; design: species or system Sus scrofa; how it was run: as §2
Leishmania major [9] = assay: Antileishmanial activity against amastigote form of Leishmania major MHOM/IL/81/BNI infected in Balb/c mouse peritoneal macrophages assessed as inhibition of intracellular amastigote burden at 1 uM after 48 hrs by May-Grunwald-Geimsa staining; assay type: functional

| chromatographic logD [3] | chromatographic logD [5] | IC50 [6] [µM] | inhibition (Leishmania major [7]) | IC50 [8] [µM] | Structure (SMILES) | IC50 (Leishmania major [1]) [µM] | IC50 (HeLa) [µM] | selectivity ratio [2] | inhibition at 10 µM (Leishmania major [4]) [%] | inhibition at 1 µM (Leishmania major [9]) [%] |
| --- | --- | --- | --- | --- | --- | --- | --- | --- | --- | --- |
|  |  |  |  |  | N#Cc1ccc(-c2c(-c3ccccc3)nc3ccccn23)cc1 | > 100 |  |  |  |  |
|  |  |  |  |  | Clc1cc(Cl)cc(-c2nc3ccccn3c2-c2cccnc2)c1 | 31.4 | 28 | 0.89 |  |  |
| 4.65 | 4.2 | > 10 | inactive | > 10 | O=[N+]([O-])c1ccc(-c2nc3ccccn3c2-c2ccccc2)cc1 | 30 | 554 | 18.5 | 84 |  |
|  |  |  |  |  | Fc1ccccc1-c1nc2ccccn2c1-c1cccnc1 | 34.8 | 29 | 0.83 |  |  |
|  |  |  |  |  | c1ccc(-c2nc3ccccn3c2-c2cccnc2)cc1 | 22.5 | 4 | 0.18 |  |  |
|  |  |  |  |  | N=C(N)c1ccc(OCCCCCOc2ccc(C(=N)N)cc2)cc1 [PENTAMIDINE] | 4.8 | 15 | 3.13 | 99 |  |
| 5.25 | 3.91 | > 10 |  | > 10 | Clc1cccc(-c2nc3ccccn3c2-c2ccccc2)c1 | 4.4 | 5 | 1.14 | 94 |  |
|  |  |  |  |  | COc1ccccc1-c1nc2ccccn2c1-c1ccccc1 | 18.2 | 24 | 1.32 |  |  |
|  |  |  |  |  | COc1ccc(-c2nc3ccccn3c2-c2cccc([N+](=O)[O-])c2)cc1 | 14 | 30 | 2.14 |  |  |
| 4.58 | 2.31 | 1.2 |  | 0.63 | COc1ccc(-c2c(-c3ccccc3)nc3ccccn23)cc1 | 7.2 | 14 | 1.92 | 71 |  |
| 5.19 | 3.59 | 4 |  | 7.1 | CCOC(=O)c1ccc(-c2c(-c3ccccc3)nc3ccccn23)cc1 | 5.2 | 5 | 0.96 | 18 |  |
| 2.87 | 2.03 | 0.3 |  | 0.25 | c1ccc(-c2nc3ccccn3c2-c2ccncc2)cc1 | 6.5 | 25 | 3.85 | 32 |  |
|  |  |  |  |  | NC(=O)c1ccc(-c2c(-c3ccccc3)nc3ccccn23)cc1 | 27 | 27 | 1 |  |  |
|  |  |  |  |  | Fc1ccc(-c2nc3ccccn3c2-c2ccccc2)cc1 | 23 | 72 | 3.13 |  |  |
| 5.46 | 4.26 | > 10 | inactive | > 10 | CCOC(=O)c1ccc(-c2nc3ccccn3c2-c2ccccc2)cc1 | 40 | 346 | 8.65 | 86 |  |
|  |  |  |  |  | O=C(O)c1ccc(-c2c(-c3ccccc3)nc3ccccn23)cc1 | > 100 |  |  |  |  |

| chromatographic logD [3] | chromatographic logD [5] | IC50 [6] [µM] | inhibition (Leishmania major [7]) | IC50 [8] [µM] | Structure (SMILES) | IC50 (Leishmania major [1]) [µM] | IC50 (HeLa) [µM] | selectivity ratio [2] | inhibition at 10 µM (Leishmania major [4]) [%] | inhibition at 1 µM (Leishmania major [9]) [%] |
| --- | --- | --- | --- | --- | --- | --- | --- | --- | --- | --- |
|  |  |  |  |  | O=[N+]([O-])c1cccc(-c2c(-c3ccc(F)cc3)nc3ccccn23)c1 | > 100 |  |  |  |  |
|  |  |  |  |  | Fc1ccccc1-c1nc2ccccn2c1-c1ccccc1 | 39 | 18 | 0.46 |  |  |
|  |  |  |  |  | c1ccc(-c2nc3ccccn3c2-c2ccsc2)cc1 | 14.3 | 35 | 2.45 |  |  |
| 4.5 | 2.15 | > 10 |  | > 10 | c1ccc(-c2nc3ccccn3c2-c2ccccc2)cc1 | 22.5 | 31 | 1.38 | 84 |  |
|  |  |  |  |  | c1ccc(-c2nc3ccccn3c2-c2cncnc2)cc1 | > 100 |  |  |  |  |
|  |  |  |  |  | Oc1ccc(-c2c(-c3ccccc3)nc3ccccn23)cc1 | 40 | 16 | 0.4 |  |  |
|  |  |  |  |  | Fc1ccc(-c2nc3ccccn3c2-c2cccnc2)cc1 | 38.3 | 87 | 2.27 |  |  |
| 4.59 | 2.04 | > 10 |  | > 10 | COc1ccc(-c2nc3ccccn3c2-c2ccccc2)cc1 | 26.6 | 48 | 1.8 | 85 |  |
| 5.88 | 4.53 | > 10 |  | > 10 | Clc1cc(Cl)cc(-c2c(-c3ccccc3)nc3ccccn23)c1 | 7.7 | 18 | 2.34 | 79 |  |
| 5.13 | 2.61 | > 10 |  | > 10 | Cc1ccc(-c2c(-c3ccccc3)nc3ccccn23)cc1 | 4 | 4 | 1 | 96 |  |
|  |  |  |  |  | CC(=O)Oc1ccc(-c2c(-c3ccccc3)nc3ccccn23)cc1 | 16 | 40 | 2.5 |  |  |
| 6.1 | 5.58 | > 10 | inactive | > 10 | Clc1cc(Cl)cc(-c2nc3ccccn3c2-c2ccccc2)c1 | 39 | 67 | 1.71 |  | 71 |
| 4.35 | 3.29 | > 10 |  | > 10 | O=[N+]([O-])c1ccc(-c2c(-c3ccccc3)nc3ccccn23)cc1 | 4.9 | 27 | 5.51 | 68 |  |
|  |  |  |  |  | Nc1ccc(-c2c(-c3ccccc3)nc3ccccn23)cc1 | 43 | 28.1 | 0.65 |  |  |
| 5.9 | 4.04 | > 10 | inactive | > 10 | CC(C)(C)C(=O)Oc1ccc(-c2c(-c3ccccc3)nc3ccccn23)cc1 | 7 | 38 | 5.43 | 95 |  |
